# Tn7 DDE FP = disrupts Tn7 cyclic peptide binding to fibrin D-Dimer-E complex. inhibition, % at 8.3 µM. P02675. AID 720508. FP displacement of FITC-Tn7 peptide from fibrin DD(E); 0% = median of compound wells per plate. 0.13% of 370,000 active;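 active means inhibition above the mean of compounds falling within the control limits plus 3 SD of them, cut at about 14% in these data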;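 further: 0% = plate median of compound wells and 100% = 10 µM Aha-Tn7 peptide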
# Target sequence (P02675 whole entry, looked up): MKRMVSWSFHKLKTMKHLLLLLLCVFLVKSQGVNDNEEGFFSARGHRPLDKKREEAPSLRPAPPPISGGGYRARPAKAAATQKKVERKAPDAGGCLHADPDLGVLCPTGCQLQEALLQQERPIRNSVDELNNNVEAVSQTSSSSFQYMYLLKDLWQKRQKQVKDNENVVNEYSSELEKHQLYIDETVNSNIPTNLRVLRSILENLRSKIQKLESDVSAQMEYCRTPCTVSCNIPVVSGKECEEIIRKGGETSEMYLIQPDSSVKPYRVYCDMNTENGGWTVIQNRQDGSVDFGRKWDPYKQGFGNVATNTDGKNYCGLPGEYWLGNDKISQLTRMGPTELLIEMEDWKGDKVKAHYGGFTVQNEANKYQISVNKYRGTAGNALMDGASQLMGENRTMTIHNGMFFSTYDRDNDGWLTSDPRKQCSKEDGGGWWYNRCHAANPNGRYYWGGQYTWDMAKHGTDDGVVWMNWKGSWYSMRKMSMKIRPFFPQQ
#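 Assay system: Human clot-derived fibrin DD(E) complex | Buffer or medium: Tris/NaCl/CaCl2 buffer, pH 7.8 | Repeats: One replicate per compound | Benchmarks: Aha-Tn7 high control | Measure: % inhibition scaled between sample-field median and high-control FP | Schedule: 10 min plus 3 h, room temperature | Signal: Fluorescence polarization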
# ABHD4 inh = ABHD4 (mouse) inhibition, primary FP screen. purified mABHD4, FP-Rh probe fluorescence polarization. Q8VD66. inhibition, % at 8.92 µM. 0.54% of 370,000 active;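 active means inhibition exceeding the mean over every tested compound plus 3 SD, cut at about 30% in these data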;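 further: 0% = plate median of compound wells and 100% = S159A mutant with DMSO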
#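 Assay system: mABHD4 protein; medium: HEPES pH 7.0, NaCl, Pluronic buffer; dosing: 8.92 µM, single dose; schedule: 45 min + 60 min at 25 °C; signal: FP readout, ex 525 nm / em 598 nm; read-out: normalized percent inhibition of probe labeling; repeats: single replicate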
# SIAE primary = human SIAE inhibition, primary screen. SIAE FP-Rh probe binding, fluorescence polarization. inhibition, % at 9.66 µM. Q9HAT2. 0.69% of 370,000 active;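 active means inhibition above a cutoff: mean of compounds within the control limits plus 3 SD of those, cut at about 17% in these data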;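 further: 0% = plate median of compound wells and 100% = probe without SIAE protein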
# TCR-CD3 inh = human TCR-CD3 binding inhibition. TAMRA-labeled TCR probe fluorescence, biochemical. inhibition, % at 9.4 µM. 0.37% of 360,000 active. AID 651800; in the data active means inhibition above about 19%;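 further: recombinant mutant TCR 2C K166C tagged with TAMRA read by polarization; 0% = receptor in buffer alone and 100% = receptor with positive control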
# Tn6 DDE FP = inhibitors of Tn6 peptide binding to human fibrin DD(E); P02675; Fibrin DD(E) TRITC-Tn6 fluorescence polarization displacement; inhibition, % at 8.3 µM; 0.21% of 370,000 active; AID 720509;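 active means inhibition above a per-campaign cutoff: mean of compounds within control limits plus 3 SD, cut at about 15% in these data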;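 further: 0% = median of all compound wells on the plate and 100% = blocking peptide control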
# HTRA1 inh = inhibitors of human serine peptidase HTRA1; Q92743; recombinant HTRA1, FP-rhodamine activity-based probe, fluorescence polarization; inhibition, % at 5.96 µM; 0.5% of 340,000 active; AID 504803; in the data active means inhibition above about 36%;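 further: 0% = enzyme with DMSO and 100% = wells lacking enzyme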
# mABHD4 conf = confirmation of mouse ABHD4 inhibitors | shares compounds with ABHD4 inh | purified mABHD4, FP-Rh probe fluorescence polarization | inhibition, % at 8.92 µM | 55% of 1,800 active | AID 720658;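 active means mean inhibition across replicates above the hit cutoff set in the primary screen, cut at about 30% in these data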;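 further: 0% = wild-type ABHD4 with DMSO and 100% = catalytically dead S159A mutant with DMSO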
# * marks the source's active call; other numbers are inactive results; . = not tested or not shown. Most compounds without a hit are left out; they make up all but 1.8% or so of the library.
SMILES,Tn7 DDE FP,ABHD4 inh,SIAE primary,TCR-CD3 inh,Tn6 DDE FP,HTRA1 inh,mABHD4 conf
CC(C)c1ccc(NC2CCCN(C(=O)CCc3cnn(C)c3)C2)cc1 (stereo not drawn),0,1,7,3,9,1,.
Cc1cccc(C)c1NC(=O)CN(C)C(=O)c1cc([N+](=O)[O-])ccc1N1CCOCC1,4,6,3,3,-2,1,.
COc1ccc(S(=O)(=O)N2CCOC2CNC(=O)C(=O)NCCCN2CCCC2=O)cc1OC (stereo not drawn),3,2,-2,8,5,-4,.
O=C(O)CCCCCNC(=O)c1ccc(C(=O)NCCCCCC(=O)O)cc1,5,63*,-3,-3,-2,9,3
CC1=NN(C(N)=S)C(=O)C1N=Nc1c(Br)cc(Br)cc1Br (stereo not drawn),2,30*,4,-3,-8,33,57*
CC(C)[C@H](NC(=O)c1ccccc1)C(=O)OCC(=O)c1c(N)n(C)c(=O)n(C)c1=O,-2,-4,-4,-3,5,4,.
CCCCN1C(=O)/C(=C/C=C2\SCCN2C)SC1=S,-29,33*,6,-14,-14,11,20
CC1(C)CC(=O)C2=C(C1)NC1=C(C(=O)c3ccccc31)C2c1cc([N+](=O)[O-])ccc1O (stereo not drawn),-4,49*,15,5,-2,32,66*
NNC(=O)c1cc(-c2ccc(N)cc2)nc2ccc(Br)cc12,5,40*,3,-2,1,.,4
C=C1C[C@@H]2C[C@@H]2CN(S(=O)(=O)c2ccc(C)cc2)[C@@H]1COCc1ccccc1,2,-6,5,-2,-2,.,.
CCOC(=O)[C@]12CCCC=C1N(Cc1ccco1)C(=O)[C@H](CC(=O)NCc1cccc(C(F)(F)F)c1)C2,7,-2,1,-6,11,.,.
CCOc1ccc(CN2C(=O)c3ccccc3C2=O)cc1C(=O)O,2,2,3,3,-7,0,.
COc1ccc(OC)c(C2C(C#N)=C(N)Oc3cc(N)ccc32)c1 (stereo not drawn),-3,26,-1,4,-6,8,.
O=C(CCc1ccc(O)c(O)c1)N/N=C/c1cc2c(cc1[N+](=O)[O-])OCO2,-6,31*,12,17,-3,34,38*
CCC[C@@H](CN1CCC[C@H]1CN1C(N)=NC[C@H]1CC(C)C)N1C[C@@H](Cc2ccccc2)N(CCc2ccc(Cl)c(Cl)c2)C1=N,-3,30*,10,-2,5,17,36*
CC(=O)c1sc(N/N=C\c2ccc(Br)cc2)nc1C,-5,18,16,10,-7,-6,.
CC(=O)c1ccc(N2CCN(C(=O)c3cc(S(=O)(=O)N4CCOCC4)ccc3C)CC2)cc1,-5,-1,-2,7,8,8,.
CCCSC1=N/C(=C\C=C\c2ccco2)C(=O)S1,3,36*,11,15,-4,30,4
COC(=O)[C@@]12CCCCC3=C1N(CCC3)C(=O)[C@H]2CC(=O)N1CCSCC1,-3,2,-3,.,-4,.,.
Nc1c(-c2ccc(C(F)(F)F)cc2)nc2ncccn12,-2,38*,12,1,-2,.,10
CCOc1cc2c(c3c1C(c1ccccc1)N(S(=O)(=O)c1ccc(C)cc1)C3)C(=O)C=CC2=O (stereo not drawn),0,48*,5,0,2,.,60*
N#Cc1c(NC(=O)c2cccc(S(=O)(=O)Nc3ccc(C(=O)O)cc3)c2)sc2c1CCCC2,-6,36*,-8,1,-10,-2,30*
COc1ccc(C2NCCc3c2[nH]c2ccccc32)cc1CSc1nc2ccccc2s1 (stereo not drawn),-1,30*,17,-5,-4,-25,34*
CN(C)CCNc1cccc2sc3ccc(O)cc3c(=O)c12,-9,31*,5,3,-3,.,18
O=S(=O)(N=C1C=CC(=NS(=O)(=O)c2ccccc2)c2ccccc21)c1ccccc1,-3,64*,4,-6,0,-2,76*
SMILES,Tn7 DDE FP,ABHD4 inh,SIAE primary,TCR-CD3 inh,Tn6 DDE FP,HTRA1 inh,mABHD4 conf
CN(c1ccccc1)c1ccc(/C=C(/CCC(=O)O)c2nc3ccccc3s2)cc1[N+](=O)[O-],-2,46*,7,-10,-8,33,56*
COc1ccccc1NS(=O)(=O)c1ccc(O)c(C(=O)OCC(=O)N2CCc3ccccc32)c1,-8,4,-3,6,-6,-4,.
O=C1C(Cl)=C(Nc2ccc(O)cc2)C(=O)c2ccccc21,-1,41*,13,-2,5,23,54*
Cc1ccccc1-c1nnc2n1N=C(c1ccc(O)c(O)c1)CS2,1,32*,14,.,-1,.,21
Cc1cc(C)cc(C(=O)N/N=C/c2ccoc2)c1,-1,-6,-6,-5,-4,-8,.
CN(C)c1cccc(/C=C2\CC3(OC(=O)c4ccccc4)CCCN2C3)c1 (stereo not drawn),9,2,12,.,-5,.,.
O=C(O)CC/C(=C\c1ccccc1[N+](=O)[O-])c1nc2ccccc2s1,0,-1,-10,4,1,4,.
CCOC(=O)[C@]12CCCC=C1N(CCCOC)C(=O)[C@@H]2CC(=O)N1CCSCC1,-5,-1,-5,.,-1,.,.
COc1ccc(CC(=O)NCc2ccc3c(c2)cc(C)n3C)cc1,4,6,10,1,-3,2,.
COc1cc(C(=O)NC2CCCCN(Cc3cccc(Cl)c3)C2=O)cc(OC)c1OC (stereo not drawn),6,0,-1,.,-11,.,.
CC(=O)c1ccc(OCC(=O)NC2CCCCCC2)cc1,-1,2,3,5,7,4,.
CN(C)c1ccc(NC(=O)NC2CCCCN(Cc3cccc(Cl)c3)C2=O)cc1 (stereo not drawn),-5,11,-10,.,-9,.,.
O=C1NC[C@@H]2CCCN2C1=O,-2,5,-6,11,-6,.,.
CCOc1cccc(=O)c2c(C)n(Cc3ccccc3)c(C)c12,2,5,6,-8,-7,-4,.
CCc1ccc(OCC(=O)Nc2ccc(N3CCN(C(=O)c4ccccc4)CC3)cc2)cc1,-2,58*,4,-6,-8,-6,7

# Screening results deposited in PubChem by The Scripps Research Institute Molecular Screening Center.
